From ChEMBL document CHEMBL4477203 (J Med Chem, 2016)
Numbered stars: 1 amine (or outer) side, 2 acyl side, 3 side chain; on linkers, the order of the positions; unused ones are H or OH. Bridge positions count the residues as written; N and C are the ends. Peptide text beside a SMILES is read from it. I, II: the chains in the order shown. Suberoyl = O=C(CCCCCCC(=O)[*:2])[*:1]

Tests used:
[1] = target: T1, Neuropeptide Y receptor type 4 (Homo sapiens, UniProt P50391); test: Agonist activity at human NPY Y4 receptor expressed in CHO cells co-expressing Gqi5-mtAEQ assessed as induction of calcium mobilization by aequorin luminescence assay; type: functional, cell-based
T1 sequence (P50391 whole entry): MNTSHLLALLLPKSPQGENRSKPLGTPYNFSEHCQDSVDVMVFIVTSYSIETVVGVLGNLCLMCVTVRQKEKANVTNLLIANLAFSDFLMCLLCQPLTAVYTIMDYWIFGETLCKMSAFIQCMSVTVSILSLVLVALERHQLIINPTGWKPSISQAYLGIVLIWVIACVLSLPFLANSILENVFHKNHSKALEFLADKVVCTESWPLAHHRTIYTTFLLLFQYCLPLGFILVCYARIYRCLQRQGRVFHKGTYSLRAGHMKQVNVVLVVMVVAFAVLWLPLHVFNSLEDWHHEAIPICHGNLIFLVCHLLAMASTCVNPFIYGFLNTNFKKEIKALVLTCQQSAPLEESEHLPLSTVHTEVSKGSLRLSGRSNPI
How it was run: (§1)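 Luminescence was integrated as area under the curve and normalized to the response to 1 µM PP. Data are means ± SEM of at least 3 independent experiments, each run in triplicate.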

[2] = target: T1, Neuropeptide Y receptor type 4; test: Intrinsic activity at human NPY Y4 receptor expressed in CHO cells co-expressing Gqi5-mtAEQ assessed as induction of calcium mobilization by aequorin luminescence assay relative to pancreatic polypeptide; type: functional, cell-based; how it was run: as §1
[3] = target: T1, Neuropeptide Y receptor type 4; test: Agonist activity at human NPY Y4 receptor expressed in HEK293 cells co-expressing CRE-Luc gene assessed as inhibition of forskolin stimulated luciferase activity after 4.5 hrs by luminescence assay; type: functional, cell-based
How it was run: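 HEK293 cells stably co-transfected with a CRE-controlled firefly luciferase reporter and hY4R, tested in phenol-red-free DMEM, pH 7.4. The maximal inhibition by PP was set to 0% activity (α = 1.0). Data are means ± SEM of at least 3 experiments in triplicate.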

[4] = target: T1, Neuropeptide Y receptor type 4; test: Intrinsic activity at human NPY Y4 receptor expressed in HEK293 cells co-expressing CRE-Luc gene assessed as inhibition of forskolin stimulated luciferase activity after 4.5 hrs by luminescence assay relative to pancreatic polypeptide; type: functional, cell-based
How it was run: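 HEK293 cells stably co-transfected with a CRE-controlled firefly luciferase reporter and hY4R, tested in phenol-red-free DMEM, pH 7.4. […] The maximal inhibition by PP was set to 0% activity (α = 1.0). Data are means ± SEM of at least 3 experiments in triplicate.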

[5] = target: T2, Neuropeptide Y receptor type 1 (Homo sapiens, UniProt P25929); test: Displacement of [3H]UR-MK136 from human NPY Y1 receptor expressed in human MCF7 cells by liquid scintillation counting; type: cell-based
T2 sequence (P25929 whole entry): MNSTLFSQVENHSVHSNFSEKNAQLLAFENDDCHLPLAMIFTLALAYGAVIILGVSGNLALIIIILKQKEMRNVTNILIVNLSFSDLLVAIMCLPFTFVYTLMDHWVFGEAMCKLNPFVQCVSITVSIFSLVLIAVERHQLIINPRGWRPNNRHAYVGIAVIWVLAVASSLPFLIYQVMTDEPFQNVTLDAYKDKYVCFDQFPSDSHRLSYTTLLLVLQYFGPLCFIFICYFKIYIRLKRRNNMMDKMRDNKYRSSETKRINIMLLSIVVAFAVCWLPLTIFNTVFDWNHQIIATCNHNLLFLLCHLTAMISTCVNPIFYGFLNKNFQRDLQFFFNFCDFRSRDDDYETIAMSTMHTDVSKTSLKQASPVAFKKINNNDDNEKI

[6] = target: T3, Neuropeptide Y receptor type 2 (Homo sapiens, UniProt P49146); test: Displacement of [3H]propionyl-pNPY from human NPY Y2 receptor expressed in CHO cells co-expressing Gqi5-mtAEQ after 90 mins by liquid scintillation counting; type: cell-based
T3 sequence (P49146 whole entry): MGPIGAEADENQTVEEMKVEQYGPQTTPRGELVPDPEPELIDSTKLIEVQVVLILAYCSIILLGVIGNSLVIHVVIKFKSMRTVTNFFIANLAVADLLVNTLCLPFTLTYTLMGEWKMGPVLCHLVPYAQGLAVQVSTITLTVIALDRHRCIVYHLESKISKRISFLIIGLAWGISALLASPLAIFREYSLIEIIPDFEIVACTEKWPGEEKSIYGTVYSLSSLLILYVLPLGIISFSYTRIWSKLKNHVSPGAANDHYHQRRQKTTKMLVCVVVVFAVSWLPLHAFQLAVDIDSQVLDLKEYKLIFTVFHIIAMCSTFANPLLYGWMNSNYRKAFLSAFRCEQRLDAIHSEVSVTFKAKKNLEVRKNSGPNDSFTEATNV
How it was run: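 Adherent CHO-hY2R-Gqi5-mtAEQ cells in buffer I with 1% BSA and 0.1 mg/mL bacitracin at 22 °C. […] Incubation was 90 min, followed by two ice-cold washes, lysis and scintillation counting.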

[7] = target: T1, Neuropeptide Y receptor type 4; test: Displacement of [3H](2R,7R)-10 from human NPY Y4 receptor expressed in CHO cells co-expressing Gqi5-mtAEQ after 90 mins in presence of sodium-free HEPES buffer by liquid scintillation counting; type: cell-based
[8] = target: T4, Neuropeptide Y receptor type 5 (Homo sapiens, UniProt Q15761); test: Displacement of [3H]propionyl-pNPY from human NPY Y5 receptor expressed in human HEC1b cells after 120 mins by liquid scintillation counting; type: cell-based
T4 sequence (Q15761 whole entry): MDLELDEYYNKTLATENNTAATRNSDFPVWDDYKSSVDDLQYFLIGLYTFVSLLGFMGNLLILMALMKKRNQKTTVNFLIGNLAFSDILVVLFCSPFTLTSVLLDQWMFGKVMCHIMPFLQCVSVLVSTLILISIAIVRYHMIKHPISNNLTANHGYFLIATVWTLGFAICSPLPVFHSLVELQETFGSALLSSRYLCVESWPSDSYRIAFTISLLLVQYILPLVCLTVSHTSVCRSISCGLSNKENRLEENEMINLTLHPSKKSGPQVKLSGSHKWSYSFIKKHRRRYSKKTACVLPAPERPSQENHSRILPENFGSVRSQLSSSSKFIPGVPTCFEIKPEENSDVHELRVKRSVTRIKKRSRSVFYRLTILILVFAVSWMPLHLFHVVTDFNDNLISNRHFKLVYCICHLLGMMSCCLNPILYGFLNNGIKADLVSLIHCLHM
How it was run: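 Adherent HEC-1B-hY5 cells in buffer II with 1% BSA and 0.1 mg/mL bacitracin at 22 °C. […] Incubation was 120 min, followed by ice-cold washes, lysis and scintillation counting.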

Row | Structure (SMILES) | EC50 [1] | Intrinsic activity [2] | EC50 [3] | Intrinsic activity [4] | Ki [5] | Ki [6] | Ki [7] | Ki [8] | EC50 ([1]; cho) | EC50 ([3]; hek293) | Ki ([5]; mcf7) | Ki ([6]; cho) | Ki ([7]; cho)
1 | CC(C)C[C@H](NC(=O)[C@H](C)NC(=O)[C@H](Cc1ccc(O)cc1)NC(=O)CCCCCCC(=O)N[C@@H](Cc1ccc(O)cc1)C(=O)N[C@@H](C)C(=O)N[C@@H](CC(C)C)C(=O)N[C@@H](CCCNC(=N)N)C(=O)N[C@@H](Cc1ccc(O)cc1)C(N)=O)C(=O)N[C@@H](CCCNC(=N)N)C(=O)N[C@@H](Cc1ccc(O)cc1)C(N)=O (I: YALRY-NH2 / II: YALRY-NH2; linker I:N-II:N via Suberoyl) | > 3000 nM | – | > 3000 nM | – | > 3000 nM | > 10000 nM | > 3000 nM | 550 nM | – | – | – | – | –
2 | CC[C@H](C)[C@H](N)C(=O)N[C@H]1CCC(=O)NC[C@@H](C(=O)N[C@@H](Cc2ccc(O)cc2)C(=O)N[C@@H](CCCN=C(N)N)C(=O)N[C@@H](CC(C)C)C(=O)N[C@@H](CCCN=C(N)N)C(=O)N[C@@H](Cc2ccc(O)cc2)C(N)=O)NC(=O)[C@@H]2CCCN2C(=O)[C@H](NC(=O)[C@@H](N)[C@@H](C)CC)CCC(=O)NC[C@H](C(=O)N[C@@H](Cc2ccc(O)cc2)C(=O)N[C@@H](CCCN=C(N)N)C(=O)N[C@@H](CC(C)C)C(=O)N[C@@H](CCCN=C(N)N)C(=O)N[C@@H](Cc2ccc(O)cc2)C(N)=O)NC(=O)[C@@H]2CCCN2C1=O | – | 0.62 | – | 1.01 | – | – | – | – | – | – | – | – | –

More lines, in order of falling Ki [8], values ahead:

Row | EC50 [1] | Intrinsic activity [2] | EC50 [3] | Intrinsic activity [4] | Ki [5] | Ki [6] | Ki [7] | Ki [8] | EC50 ([1]; cho) | EC50 ([3]; hek293) | Ki ([5]; mcf7) | Ki ([6]; cho) | Ki ([7]; cho) | Structure (SMILES)
3 | 310 nM | 0.85 | 150 nM | 0.99 | 1600 nM | > 3000 nM | 11 nM | 460 nM | – | – | – | – | – | CC(C)C[C@H](NC(=O)[C@H](CCCNC(=N)N)NC(=O)[C@H](Cc1ccc(O)cc1)NC(=O)CCCCCCC(=O)N[C@@H](Cc1ccc(O)cc1)C(=O)N[C@@H](CCCNC(=N)N)C(=O)N[C@@H](CC(C)C)C(=O)N[C@@H](CCCNC(=N)N)C(=O)N[C@@H](Cc1ccc(O)cc1)C(N)=O)C(=O)N[C@@H](C)C(=O)N[C@@H](Cc1ccc(O)cc1)C(N)=O (I: YRLAY-NH2 / II: YRLRY-NH2; linker I:N-II:N via Suberoyl)
4 | – | 0.7 | – | 0.98 | – | – | – | 400 nM | 59 nM | 27 nM | 290 nM | 750 nM | 2.8 nM | CCC(=O)N[C@H](CCCC[C@@H](N)C(=O)N[C@H](Cc1ccc(O)cc1)C(=O)N[C@H](CCCNC(=N)N)C(=O)N[C@H](CC(C)C)C(=O)N[C@H](CCCNC(=N)N)C(=O)N[C@H](Cc1ccc(O)cc1)C(N)=O)C(=O)N[C@@H](Cc1ccc(O)cc1)C(=O)N[C@@H](CCCNC(=N)N)C(=O)N[C@@H](CC(C)C)C(=O)N[C@@H](CCCNC(=N)N)C(=O)N[C@@H](Cc1ccc(O)cc1)C(N)=O
5 | 49 nM | 0.73 | 86 nM | 0.93 | 720 nM | 1700 nM | 3.5 nM | 280 nM | – | – | – | – | – | CC(C)C[C@H](NC(=O)[C@H](CCCNC(=N)N)NC(=O)[C@H](Cc1ccc(O)cc1)NC(=O)CCCCCCC(=O)N[C@@H](Cc1ccc(O)cc1)C(=O)N[C@@H](CCCNC(=N)N)C(=O)N[C@@H](CC(C)C)C(=O)N[C@@H](CCCNC(=N)N)C(=O)N[C@@H](Cc1ccc(O)cc1)C(N)=O)C(=O)N[C@@H](CCCNC(=N)N)C(=O)N[C@@H](Cc1ccc(O)cc1)C(N)=O (I: YRLRY-NH2 / II: YRLRY-NH2; linker I:N-II:N via Suberoyl)
